Experimental data from ChEMBL document CHEMBL5058577, “EUbOPEN Chemogenomics Library 2 (Multiplex)” (2022).

Tested on: HEK-293T
Assay: Multiplex assay against HEK293T
Type: toxicity, cell-based
Details: human
Method in brief: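 Cells were classed with CellPathfinder machine-learning gating, first as Hoechst high-intensity objects or normal cells, then (normal cells) as healthy, pyknosed or fragmented nuclei, and finally (pyknosed cells) as mitotic or apoptotic. Staining of live cells at seeding used Hoechst33342, BioTracker Green Microtubule Cytoskeleton Dye, MitoTracker Red and Annexin V Alexa Fluor 680, with imaging on a CQ1 microscope at 37°C and 5% CO2 after compound addition. Tubulin, mitochondrial-mass and membrane-permeability phenotypes are per cents of healthy-nucleus cells.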

[1] = 12 h, 1 µM, compound concentration 1 uM, replicate 1
[2] = 12 h, 1 µM, compound concentration 1 uM, replicate 2
[3] = 12 h, 10 µM, compound concentration 10 uM, replicate 1
[4] = 12 h, 10 µM, compound concentration 10 uM, replicate 2
[5] = 24 h, 1 µM, compound concentration 1 uM, replicate 1
[6] = 24 h, 1 µM, compound concentration 1 uM, replicate 2
[7] = 24 h, 10 µM, compound concentration 10 uM, replicate 1
[8] = 24 h, 10 µM, compound concentration 10 uM, replicate 2
[9] = 48 h, 1 µM, compound concentration 1 uM, replicate 1
[10] = 48 h, 1 µM, compound concentration 1 uM, replicate 2
[11] = 48 h, 10 µM, compound concentration 10 uM, replicate 1
[12] = 48 h, 10 µM, compound concentration 10 uM, replicate 2

OCCCNc1cc(-c2ccnc(Nc3cccc(Cl)c3)n2)ccn1
Population Apoptotic (%) [1]: 66%
Population Fragmented Nuclei (%) [1]: 9%
Population Healthy Nuclei (%) [1]: 66%
Population Hoechst High Intensity Objects (%) [1]: 14%
Population Membrane Permeable-Phenotype (%) [1]: 0%
Population Mitochondria Different-Phenotype (%) [1]: 82%
Population Mitotic Cells (%) [1]: 33%
Population Normal (%) [1]: 85%
Population Pyknosed Nuclei (%) [1]: 24%
Population Tubulin-Different-Phenotype (%) [1]: 75%
Total Cell Count [1]: 204
Population Apoptotic (%) [2]: 65%
Population Fragmented Nuclei (%) [2]: 8%
Population Healthy Nuclei (%) [2]: 74%
Population Hoechst High Intensity Objects (%) [2]: 11%
Population Mitochondria Different-Phenotype (%) [2]: 88%
Population Mitotic Cells (%) [2]: 34%
Population Normal (%) [2]: 88%
Population Pyknosed Nuclei (%) [2]: 16%
Population Tubulin-Different-Phenotype (%) [2]: 57%
Total Cell Count [2]: 173
Population Apoptotic (%) [3]: 78%
Population Fragmented Nuclei (%) [3]: 14%
Population Healthy Nuclei (%) [3]: 55%
Population Hoechst High Intensity Objects (%) [3]: 30%
Population Membrane Permeable-Phenotype (%) [3]: 1%
Population Mitochondria Different-Phenotype (%) [3]: 83%
Population Mitotic Cells (%) [3]: 21%
Population Normal (%) [3]: 69%
Population Pyknosed Nuclei (%) [3]: 30%
Population Tubulin-Different-Phenotype (%) [3]: 80%
Total Cell Count [3]: 249
Population Apoptotic (%) [4]: 75%
Population Healthy Nuclei (%) [4]: 67%
Population Hoechst High Intensity Objects (%) [4]: 41%
Population Membrane Permeable-Phenotype (%) [4]: 10%
Population Mitochondria Different-Phenotype (%) [4]: 85%
Population Mitotic Cells (%) [4]: 25%
Population Normal (%) [4]: 58%
Population Pyknosed Nuclei (%) [4]: 18%
Population Tubulin-Different-Phenotype (%) [4]: 72%
Total Cell Count [4]: 224
Population Apoptotic (%) [5]: 91%
Population Fragmented Nuclei (%) [5]: 10%
Population Healthy Nuclei (%) [5]: 66%
Population Hoechst High Intensity Objects (%) [5]: 14%
Population Membrane Permeable-Phenotype (%) [5]: 0%
Population Mitochondria Different-Phenotype (%) [5]: 80%
Population Mitotic Cells (%) [5]: 8%
Population Normal (%) [5]: 85%
Population Pyknosed Nuclei (%) [5]: 22%
Population Tubulin-Different-Phenotype (%) [5]: 61%
Total Cell Count [5]: 228
Population Apoptotic (%) [6]: 77%
Population Fragmented Nuclei (%) [6]: 13%
Population Healthy Nuclei (%) [6]: 76%
Population Hoechst High Intensity Objects (%) [6]: 15%
Population Mitochondria Different-Phenotype (%) [6]: 86%
Population Mitotic Cells (%) [6]: 22%
Population Normal (%) [6]: 84%
Population Pyknosed Nuclei (%) [6]: 10%
Total Cell Count [6]: 202
Population Apoptotic (%) [7]: 71%
Population Fragmented Nuclei (%) [7]: 16%
Population Healthy Nuclei (%) [7]: 44%
Population Hoechst High Intensity Objects (%) [7]: 41%
Population Membrane Permeable-Phenotype (%) [7]: 0%
Population Mitochondria Different-Phenotype (%) [7]: 85%
Population Mitotic Cells (%) [7]: 28%
Population Normal (%) [7]: 58%
Population Pyknosed Nuclei (%) [7]: 38%
Population Tubulin-Different-Phenotype (%) [7]: 88%
Total Cell Count [7]: 237
Population Apoptotic (%) [8]: 78%
Population Fragmented Nuclei (%) [8]: 15%
Population Healthy Nuclei (%) [8]: 54%
Population Hoechst High Intensity Objects (%) [8]: 45%
Population Membrane Permeable-Phenotype (%) [8]: 3%
Population Mitochondria Different-Phenotype (%) [8]: 91%
Population Mitotic Cells (%) [8]: 21%
Population Normal (%) [8]: 54%
Population Pyknosed Nuclei (%) [8]: 29%
Population Tubulin-Different-Phenotype (%) [8]: 82%
Total Cell Count [8]: 207
Population Apoptotic (%) [9]: 82%
Population Fragmented Nuclei (%) [9]: 12%
Population Healthy Nuclei (%) [9]: 51%
Population Hoechst High Intensity Objects (%) [9]: 18%
Population Membrane Permeable-Phenotype (%) [9]: 1%
Population Mitochondria Different-Phenotype (%) [9]: 88%
Population Mitotic Cells (%) [9]: 17%
Population Normal (%) [9]: 81%
Population Pyknosed Nuclei (%) [9]: 35%
Population Tubulin-Different-Phenotype (%) [9]: 68%
Total Cell Count [9]: 232
Population Apoptotic (%) [10]: 61%
Population Fragmented Nuclei (%) [10]: 17%
Population Healthy Nuclei (%) [10]: 65%
Population Hoechst High Intensity Objects (%) [10]: 21%
Population Membrane Permeable-Phenotype (%) [10]: 0%
Population Mitochondria Different-Phenotype (%) [10]: 84%
Population Mitotic Cells (%) [10]: 38%
Population Normal (%) [10]: 78%
Population Pyknosed Nuclei (%) [10]: 17%
Population Tubulin-Different-Phenotype (%) [10]: 59%
Total Cell Count [10]: 193
Population Apoptotic (%) [11]: 71%
Population Fragmented Nuclei (%) [11]: 16%
Population Healthy Nuclei (%) [11]: 46%
Population Hoechst High Intensity Objects (%) [11]: 57%
Population Membrane Permeable-Phenotype (%) [11]: 1%
Population Mitochondria Different-Phenotype (%) [11]: 78%
Population Mitotic Cells (%) [11]: 28%
Population Normal (%) [11]: 42%
Population Pyknosed Nuclei (%) [11]: 37%
Population Tubulin-Different-Phenotype (%) [11]: 76%
Total Cell Count [11]: 262
Population Apoptotic (%) [12]: 83%
Population Fragmented Nuclei (%) [12]: 25%
Population Hoechst High Intensity Objects (%) [12]: 56%
Population Membrane Permeable-Phenotype (%) [12]: 8%
Population Mitochondria Different-Phenotype (%) [12]: 85%
Population Mitotic Cells (%) [12]: 16%
Population Normal (%) [12]: 43%
Population Pyknosed Nuclei (%) [12]: 28%
Population Tubulin-Different-Phenotype (%) [12]: 79%
Total Cell Count [12]: 238

C[C@@H]1CC(=O)Nc2cccc(-c3ccc4c(c3)c(-c3cnn(C)c3)nn4C)c2N1
Population Apoptotic (%) [1]: 36%
Population Fragmented Nuclei (%) [1]: 7%
Population Healthy Nuclei (%) [1]: 76%
Population Hoechst High Intensity Objects (%) [1]: 7%
Population Membrane Permeable-Phenotype (%) [1]: 0%
Population Mitochondria Different-Phenotype (%) [1]: 51%
Population Mitotic Cells (%) [1]: 63%
Population Normal (%) [1]: 92%
Population Pyknosed Nuclei (%) [1]: 16%
Population Tubulin-Different-Phenotype (%) [1]: 39%
Total Cell Count [1]: 305
Population Apoptotic (%) [2]: 60%
Population Fragmented Nuclei (%) [2]: 5%
Population Healthy Nuclei (%) [2]: 77%
Population Mitochondria Different-Phenotype (%) [2]: 65%
Population Mitotic Cells (%) [2]: 39%
Population Tubulin-Different-Phenotype (%) [2]: 26%
Total Cell Count [2]: 349
Population Apoptotic (%) [3]: 49%
Population Fragmented Nuclei (%) [3]: 8%
Population Healthy Nuclei (%) [3]: 74%
Population Hoechst High Intensity Objects (%) [3]: 5%
Population Membrane Permeable-Phenotype (%) [3]: 0%
Population Mitochondria Different-Phenotype (%) [3]: 72%
Population Mitotic Cells (%) [3]: 50%
Population Normal (%) [3]: 94%
Population Pyknosed Nuclei (%) [3]: 17%
Population Tubulin-Different-Phenotype (%) [3]: 62%
Total Cell Count [3]: 384
Population Apoptotic (%) [4]: 38%
Population Fragmented Nuclei (%) [4]: 5%
Population Healthy Nuclei (%) [4]: 77%
Population Hoechst High Intensity Objects (%) [4]: 12%
Population Mitochondria Different-Phenotype (%) [4]: 86%
Population Mitotic Cells (%) [4]: 62%
Population Normal (%) [4]: 87%
Population Pyknosed Nuclei (%) [4]: 16%
Population Tubulin-Different-Phenotype (%) [4]: 56%
Total Cell Count [4]: 345
Population Apoptotic (%) [5]: 38%
Population Fragmented Nuclei (%) [5]: 10%
Population Healthy Nuclei (%) [5]: 74%
Population Hoechst High Intensity Objects (%) [5]: 7%
Population Membrane Permeable-Phenotype (%) [5]: 0%
Population Mitochondria Different-Phenotype (%) [5]: 37%
Population Mitotic Cells (%) [5]: 61%
Population Normal (%) [5]: 92%
Population Pyknosed Nuclei (%) [5]: 14%
Population Tubulin-Different-Phenotype (%) [5]: 20%
Total Cell Count [5]: 395
Population Apoptotic (%) [6]: 50%
Population Fragmented Nuclei (%) [6]: 8%
Population Healthy Nuclei (%) [6]: 79%
Population Hoechst High Intensity Objects (%) [6]: 6%
Population Mitochondria Different-Phenotype (%) [6]: 48%
Population Mitotic Cells (%) [6]: 50%
Population Normal (%) [6]: 93%
Population Pyknosed Nuclei (%) [6]: 11%
Population Tubulin-Different-Phenotype (%) [6]: 16%
Total Cell Count [6]: 422
Population Apoptotic (%) [7]: 43%
Population Fragmented Nuclei (%) [7]: 9%
Population Healthy Nuclei (%) [7]: 76%
Population Hoechst High Intensity Objects (%) [7]: 2%
Population Membrane Permeable-Phenotype (%) [7]: 0%
Population Mitochondria Different-Phenotype (%) [7]: 62%
Population Mitotic Cells (%) [7]: 56%
Population Normal (%) [7]: 97%
Population Pyknosed Nuclei (%) [7]: 13%
Population Tubulin-Different-Phenotype (%) [7]: 37%
Total Cell Count [7]: 472
Population Apoptotic (%) [8]: 57%
Population Fragmented Nuclei (%) [8]: 8%
Population Healthy Nuclei (%) [8]: 72%
Population Hoechst High Intensity Objects (%) [8]: 5%
Population Mitochondria Different-Phenotype (%) [8]: 68%
Population Mitotic Cells (%) [8]: 42%
Population Normal (%) [8]: 94%
Population Pyknosed Nuclei (%) [8]: 19%
Population Tubulin-Different-Phenotype (%) [8]: 28%
Total Cell Count [8]: 381
Population Apoptotic (%) [9]: 33%
Population Fragmented Nuclei (%) [9]: 11%
Population Healthy Nuclei (%) [9]: 80%
Population Hoechst High Intensity Objects (%) [9]: 1%
Population Membrane Permeable-Phenotype (%) [9]: 0%
Population Mitochondria Different-Phenotype (%) [9]: 23%
Population Mitotic Cells (%) [9]: 66%
Population Normal (%) [9]: 98%
Population Pyknosed Nuclei (%) [9]: 7%
Population Tubulin-Different-Phenotype (%) [9]: 13%
Total Cell Count [9]: 627
Population Apoptotic (%) [10]: 30%
Population Fragmented Nuclei (%) [10]: 9%
Population Healthy Nuclei (%) [10]: 81%
Population Hoechst High Intensity Objects (%) [10]: 2%
Population Mitochondria Different-Phenotype (%) [10]: 30%
Population Mitotic Cells (%) [10]: 69%
Population Normal (%) [10]: 97%
Population Pyknosed Nuclei (%) [10]: 9%
Total Cell Count [10]: 593
Population Apoptotic (%) [11]: 43%
Population Fragmented Nuclei (%) [11]: 13%
Population Healthy Nuclei (%) [11]: 80%
Population Hoechst High Intensity Objects (%) [11]: 4%
Population Membrane Permeable-Phenotype (%) [11]: 0%
Population Mitochondria Different-Phenotype (%) [11]: 44%
Population Mitotic Cells (%) [11]: 56%
Population Normal (%) [11]: 95%
Population Pyknosed Nuclei (%) [11]: 6%
Population Tubulin-Different-Phenotype (%) [11]: 16%
Total Cell Count [11]: 636
Population Apoptotic (%) [12]: 42%
Population Fragmented Nuclei (%) [12]: 12%
Population Healthy Nuclei (%) [12]: 78%
Population Hoechst High Intensity Objects (%) [12]: 2%
Population Mitochondria Different-Phenotype (%) [12]: 53%
Population Mitotic Cells (%) [12]: 57%
Population Normal (%) [12]: 97%
Population Pyknosed Nuclei (%) [12]: 9%
Population Tubulin-Different-Phenotype (%) [12]: 20%
Total Cell Count [12]: 521
